Experimental data gathered from unrelated publications.
Lines come from different studies, so protocols differ.
Target: Serine/threonine-protein kinase Nek6 (NEK6, Homo sapiens, UniProt Q9HC98)

SMILES | test | conditions | endpoint | result
COc1cc(Nc2ncc(F)c(Nc3ccc4c(n3)NC(=O)C(C)(C)O4)n2)cc(OC)c1OC | binding, competition with immobilised ligand | 10 µM | inhibition | 100%
O=c1[nH]c2ccccc2n1C1CCN(Cc2ccc(-c3[nH]c4cc5ncnc5cc4nc3-c3ccccc3)cc2)CC1 | cell-free assay | 0.5 µM | remaining signal | 98.2%
Nc1ncc(-c2nc(N3CCOCC3)nc(N3CCOCC3)n2)c(C(F)F)n1 | binding, competition with immobilised ligand | 10 µM | remaining binding | 100%
N#CC1(c2ccccn2)CCN(Cc2cc(C(=O)O)c(=O)n3ccccc23)CC1 | cell-free assay, competition with immobilised ligand | 1 µM | remaining binding | 100%
Cn1cc(-c2cccc(N3CCc4c(sc5c4CC(C)(C)C5)C3=O)c2CO)cc(Nc2ccncn2)c1=O | enzyme activity, inhibitor | 1 µM | inhibition | 4%
O=C1Nc2ccc3ncsc3c2/C1=C/c1cnc[nH]1 | enzyme activity, inhibitor | 0.5 µM | remaining activity | 93.2%
Cn1cncc1[C@](O)(COc1ccc(C#N)cc1-c1ccc(OC(F)(F)F)cc1)c1ccc(C#N)cc1 | cell-free assay, competition with immobilised ligand | 1 µM | remaining binding | 95%
Cc1nn(C)cc1-c1nc2c(N3CCN(Cc4ccc(Cl)cc4)CC3)c(Cl)cnc2[nH]1 | binding, competition with immobilised ligand | 1 µM | remaining binding | 100%
Cn1cc(-c2cc(F)cc(N3CCn4c(cc5c4CCCC5)C3=O)c2CO)cc(Nc2ccc(N3CCN(C4COC4)CC3)cn2)c1=O | enzyme activity, inhibitor | 0.1 µM | inhibition | 6%
COc1ncccc1-c1cnn2ccc(N3CCN(C(=O)OC(C)C)CC3)nc12 | binding, competition with immobilised ligand | 1 µM | remaining binding | 68%
